Experiments:
[1] = biological target: T1, Pancreatic triacylglycerol lipase (Sus scrofa) (UniProt P00591); assay: Inhibition of porcine pancreatic lipase assessed as residual activity at 4.1 mg/ml under duodenal phase at pH 6.5 using solid test meal measured after 30 to 90 mins relative to control; conditions: time 30-90 min
T1 sequence (whole entry): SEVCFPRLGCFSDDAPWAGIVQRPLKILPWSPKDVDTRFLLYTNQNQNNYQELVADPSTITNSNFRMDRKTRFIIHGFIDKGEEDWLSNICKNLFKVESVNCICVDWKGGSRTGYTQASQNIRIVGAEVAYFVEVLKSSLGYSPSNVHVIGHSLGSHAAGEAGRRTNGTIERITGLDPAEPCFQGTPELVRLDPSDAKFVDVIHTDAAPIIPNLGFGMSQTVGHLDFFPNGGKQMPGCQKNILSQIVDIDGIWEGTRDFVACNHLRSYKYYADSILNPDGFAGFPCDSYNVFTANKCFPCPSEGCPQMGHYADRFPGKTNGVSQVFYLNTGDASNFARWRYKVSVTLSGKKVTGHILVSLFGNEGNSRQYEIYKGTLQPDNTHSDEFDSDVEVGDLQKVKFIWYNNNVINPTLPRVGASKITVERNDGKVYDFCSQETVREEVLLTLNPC

[2] = biological target: T2, Gastric triacylglycerol lipase (Canis lupus familiaris) (UniProt P80035); assay: Inhibition of recombinant dog gastric lipase preincubated for 1 hr at 25 degreeC relative to orlistat
T2 sequence (whole entry): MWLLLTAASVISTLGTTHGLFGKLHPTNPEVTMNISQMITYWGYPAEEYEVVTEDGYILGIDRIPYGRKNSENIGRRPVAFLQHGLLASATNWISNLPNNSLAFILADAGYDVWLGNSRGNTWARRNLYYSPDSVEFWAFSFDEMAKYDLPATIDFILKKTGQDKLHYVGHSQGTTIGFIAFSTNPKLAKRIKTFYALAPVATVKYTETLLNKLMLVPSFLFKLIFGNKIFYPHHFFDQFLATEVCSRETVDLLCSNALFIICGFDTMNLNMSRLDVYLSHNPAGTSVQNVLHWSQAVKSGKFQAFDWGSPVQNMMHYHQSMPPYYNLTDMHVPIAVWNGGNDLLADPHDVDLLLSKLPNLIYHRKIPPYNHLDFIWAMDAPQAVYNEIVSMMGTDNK

[3] = species on record: Homo sapiens; assay: Inhibition of human pancreatic carboxylesterase preincubated for 30 mins at 25 degreeC
Outline: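 hCEH (1 mg/mL in 10 mM MES pH 6.5, 150 mM NaCl) pre-incubated 30 min at 25 °C with inhibitor from DMSO stock at various molar excesses, no substrate. Residual activity by pH-stat on tributyrin emulsion at 37 °C in 1 mM Tris-HCl pH 8.0, 100 mM NaCl, 5 mM CaCl2, 1 mM NaTDC. Relative to DMSO-only control; at least triplicate.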

[4] = biological target: T2, Gastric triacylglycerol lipase (Canis lupus familiaris); assay: Inhibition of recombinant dog gastric lipase at 4.1 mg/ml under gastric phase at pH 5.5 using solid test meal measured up to 30 mins relative to control; conditions: time min <=30
Outline: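 Gastric phase: 15 mL liquid or solid test meal (506 mg TAG) premixed with 734 µL of 4.1 mg/mL DMSO stock (2.94 mg, 7.262 µmol), then DGL to 17 µg/mL final, pH 5.5, 37 °C, stirred. Samples at 1, 15, 29 min; residual DGL activity by pH-stat; lipolysis level from TLC-FID of lipid extracts. DMSO-only controls; n = 3.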

O=c1oc(OCCOCc2ccccc2)nn1-c1cccc(Oc2ccccc2)c1
Activity [1]: 94.9%
fold change (FC) [2]: 11.2
XI50 [3]: 1.42 molar excess
inhibition [4]: 97.2%

From ChEMBL document CHEMBL4715754, “Slowing down fat digestion and absorption by an oxadiazolone inhibitor targeting selectively gastric lipolysis” (2016)
